TRPC4 inh: inhibitors of mouse TRPC4 channel. Q9QUQ5. HEK293 TRPC4beta/mu-opioid, DAMGO-evoked Fluo4 calcium flux; hits give low values. B-score at 10 µM. 300,000 tested, 0.39% active;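 active means B-score over 3 SD under the library average, no early fluorescence shift, positive overall ratio signal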
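test system = HEK293 cells with stable TRPC4beta plus mu-opioid receptor expression | detection = Fluo4 Ca2+ flux fluorescence | read-out = integrated fluorescence ratio relative to baseline, converted to per-well B score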
TRPC6 inhibitor: inhibitors of mouse TRPC6 channel. AID 2553. HEK293-TRPC6, membrane potential dye, ACh-evoked depolarization; hits give low values. 310,000 tested, 1.1% active. B-score at 10 µM. Q61143;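 active means B-score under library mean minus 3 SD, initial fluorescence not abnormally high, positive integrated signal ratio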;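 further: B-score derived from integrated fluorescence ratio over the kinetic read; more negative B-score means stronger inhibition of depolarization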
Target sequence (Q61143 whole entry, looked up): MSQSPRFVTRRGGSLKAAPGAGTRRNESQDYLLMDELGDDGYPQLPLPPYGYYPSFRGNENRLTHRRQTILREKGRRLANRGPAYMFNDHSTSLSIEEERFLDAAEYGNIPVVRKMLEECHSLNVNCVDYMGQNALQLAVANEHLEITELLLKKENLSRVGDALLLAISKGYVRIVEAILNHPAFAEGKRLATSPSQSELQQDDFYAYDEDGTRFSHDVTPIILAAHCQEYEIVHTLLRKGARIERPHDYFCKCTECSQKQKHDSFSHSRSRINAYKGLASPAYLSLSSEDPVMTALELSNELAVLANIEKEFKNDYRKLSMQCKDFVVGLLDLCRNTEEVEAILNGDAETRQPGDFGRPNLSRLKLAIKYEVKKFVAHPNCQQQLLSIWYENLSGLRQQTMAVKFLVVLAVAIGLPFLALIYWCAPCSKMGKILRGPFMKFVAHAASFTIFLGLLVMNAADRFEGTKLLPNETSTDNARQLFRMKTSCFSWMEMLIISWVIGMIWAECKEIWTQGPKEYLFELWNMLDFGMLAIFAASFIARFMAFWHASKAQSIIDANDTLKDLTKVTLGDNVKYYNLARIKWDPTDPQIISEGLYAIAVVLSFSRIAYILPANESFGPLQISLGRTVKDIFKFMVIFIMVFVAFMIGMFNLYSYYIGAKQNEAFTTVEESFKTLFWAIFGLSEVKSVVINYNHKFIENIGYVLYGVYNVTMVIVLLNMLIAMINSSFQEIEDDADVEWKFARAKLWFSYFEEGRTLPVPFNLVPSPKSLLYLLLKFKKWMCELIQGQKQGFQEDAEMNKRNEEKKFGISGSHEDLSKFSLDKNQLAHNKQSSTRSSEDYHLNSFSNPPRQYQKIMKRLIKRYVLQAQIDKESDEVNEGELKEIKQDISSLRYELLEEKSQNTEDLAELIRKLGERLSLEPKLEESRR
TRPC4 agonist: TRPC4 (mouse) channel activation. Q9QUQ5. HEK293 TRPC4beta/mu-opioid, Fluo4 calcium fluorescence; hits give high values. B-score at 10 µM. 310,000 tested, 0.49% active. AID 2237;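 active means B-score above 5 SD of library B-scores, and initial fluorescence ratio not above library mean plus 5 SD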;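 further: positive B-score marks a calcium rise read as TRPC4 activation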
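Incubation: 45 min room-temperature Fluo4 loading, 110 s read / System: HEK293 cells stably co-expressing mouse TRPC4beta and mu-opioid receptor / Signal: Fluo4 fluorescence, kinetic / Control set: buffer (low) and maximal DAMGO (high) / Measure: integrated baseline-normalised fluorescence ratio, converted to per-well B score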
TRPC6 activator: mouse TRPC6 channel activation; Q61143; HEK293-TRPC6 membrane potential dye fluorescence; hits give high values; B-score at 10 µM; 310,000 tested, 0.13% active;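 active means B-score of the integrated fluorescence ratio above library mean plus 3 SD, and starting fluorescence ratio within library mean plus 5 SD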;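 further: higher score means more depolarization so channel activation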
TRPC4 potent: allosteric potentiators of mouse TRPC4 channel | 310,000 tested, 0.42% active | B-score at 10 µM | HEK293 TRPC4beta/mu-opioid, DAMGO EC20, Fluo-4 Ca2+ flux; hits give high values | AID 2227 | Q9QUQ5;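 active means B-score of calcium response area above 5 SD of library B-scores, with initial fluorescence ratio within 5 SD of library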;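 further: B-score of integrated fluorescence ratio over time as area under calcium response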
TRPC4 spec 2: second selectivity test of TRPC6 inhibitors: effect on mouse TRPC4 | shares compounds with TRPC6 inhibitor | HEK293 TRPC4/MOR, membrane potential dye fluorescence; channel activated by saturating DAMGO dose | inhibition, % at 10 µM | 920 tested, 42% active | AID 2776;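 active means compounds whose fluorescence signal differed from control wells by over 3 SD, either direction, in both duplicate plates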
TRPC4 spec: tests whether TRPC6 inhibitors also affect mouse TRPC4; shares compounds with TRPC6 inhibitor; HEK293 TRPC4/mu-opioid, membrane potential fluorescence; activity change, negative = inhibition, % at 10 µM; 920 tested, 61% active;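 active means rise or fall in signal beyond 3 SD of buffer-only wells in both replicate plates, either sign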;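 further: integrated kinetic ratio of fluorescence range over baseline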
HEK293 MPD ctr 2-1: second check of TRPC6 inhibitor effects in parental HEK293 cells; shares compounds with TRPC6 inhibitor; parental HEK293 membrane potential dye fluorescence; maximal acetylcholine challenge after compound addition; signal change vs control, % at 10 µM; 920 tested, 31% active; AID 2779;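 active means membrane potential signal moving either way by over 3 SD of the maximum-effect control, in both duplicate plates, meaning non-specific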
HEK293 MPD ctr-1: parental HEK293 nonspecific activity of TRPC6 inhibitors | shares compounds with TRPC6 inhibitor | parental HEK293 membrane potential dye fluorescence | membrane potential signal change, % at 10 µM | 920 tested, 60% active;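 active means membrane potential signal shifting up or down by more than 3 SD of buffer-only wells, on both duplicate plates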
HEK293 MPD ctr-2: checks TRPC6 modulator effects in parental HEK293 cells; shares compounds with TRPC6 inhibitor; membrane potential dye fluorescence; membrane potential signal change, % at 10 µM; 2,400 tested, 51% active;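 active means membrane potential signal moves up or down beyond 5 SD from buffer-only wells, on both duplicate plates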
HEK293 MPD ctr 2-2: second counter-screen for TRPC6 modulators: effect in parental HEK293 cells; membrane potential dye fluorescence; after compound, maximal acetylcholine stimulation; inhibition, % at 10 µM; shares compounds with TRPC6 inhibitor; 2,400 tested, 14% active; AID 488926;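 active means membrane potential signal drops by more than 5 SD from the mean control signal, in both duplicate plates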;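 further: plate controls were acetylcholine ECmax control wells for no effect and buffer only wells for full effect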
TRPC4 ctr mod: tests whether TRPC6 modulators also affect mouse TRPC4 | shares compounds with TRPC6 inhibitor | HEK293 TRPC4/mu-opioid, membrane potential fluorescence | percent change from control (negative = decrease, positive = increase), % at 10 µM | 2,400 tested, 69% active;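 active means membrane potential signal moved up or down beyond 5 SD of buffer control wells, in both duplicate plates, actives on both sides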;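 further: plate controls were assay buffer wells for no effect and DAMGO maximal-effect wells for full effect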
TRPC4 ctr inh 2: second check of whether TRPC6 modulators also affect mouse TRPC4 | shares compounds with TRPC6 inhibitor | HEK293 TRPC4/mu-opioid, membrane potential dye fluorescence; stimulated with maximal-effect DAMGO | inhibition, % at 10 µM | 2,400 tested, 55% active;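 active means drop in membrane potential signal beyond 5 SD of the control wells in both duplicate plates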;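 further: TRPC4 counter screen for TRPC6 hits run under conditions tuned for TRPC6 not TRPC4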
TRPC6 inh conf: mouse TRPC6 inhibitor confirmation; 3,300 tested, 43% active; inhibition, % at 10 µM; shares compounds with TRPC6 inhibitor; AID 488960; HEK293-TRPC6, membrane potential dye, ACh-evoked depolarization;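 active means fluorescence ratio falls more than 5 SD below the full-stimulation control mean, in both duplicate runs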;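 further: integrated fluorescence ratio of peak minus minimum over baseline after agonist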
TRPC6 act confirm: mouse TRPC6 activator confirmation; shares compounds with TRPC6 inhibitor; HEK293-TRPC6 membrane potential dye fluorescence, FDSS; activation, % at 10 µM; 2,800 tested, 11% active;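 active means ratio signal rise beyond 5 SD above unstimulated control wells' mean, seen in both duplicate runs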;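 further: plate controls were buffer EC0 wells for no effect and acetylcholine ECmax response for full effect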
An asterisk follows results filed as active; i = inactive; / = no result given; + = active, no number. In the library only some 2.3% were active in any assay of this set; here they are far more common.

SMILES	TRPC4 inh	TRPC6 inhibitor	TRPC4 agonist	TRPC6 activator	TRPC4 potent	HEK293 MPD ctr-2	HEK293 MPD ctr 2-2	TRPC4 ctr mod	TRPC4 ctr inh 2	TRPC6 inh conf	TRPC6 act confirm	others
CN(C)/C=C/C(=O)c1ccc(Oc2ccccc2)cc1	i	i	i	i	i	/	/	/	/	/	/
CCN(CC)CCOc1ccc(/C(=C(\Cl)c2ccccc2)c2ccccc2)cc1	i	i	i	i	i	/	/	/	/	/	/
CCOc1ccc(-c2csc3nc[nH]c(=O)c23)cc1	i	i	i	i	i	/	/	/	/	/	/
N#Cc1c(-c2cccs2)nc(SCC(=O)c2cccs2)[nH]c1=O	i	i	i	12*	i	114%*	i	26%*	i	i	40%*
CCCn1c(SCC(=O)NC2CCCC2)nnc1-c1cccnc1	i	i	i	i	i	/	/	/	/	/	/
CCOC(=O)c1[nH]c2ccc(OC)cc2c1NC(=O)/C=C/c1ccc2c(c1)OCO2	i	i	i	i	i	/	/	/	/	/	/
Cc1cccc(C(=O)NN2C(=O)C3C(c4ccccc4)C=CC(c4ccccc4)C3C2=O)c1 (stereo not given)	i	-5*	i	i	i	i	i	i	i	i	i
O=C(CCNC(=O)c1ccc(Cl)cc1)Nc1ccc(S(=O)(=O)N2CCCCC2)cc1	i	i	i	i	i	/	/	/	/	/	/
CN(C)CCCN(C(=O)c1ccc(Cl)s1)c1nc2cc3c(cc2s1)OCO3	i	-6.1*	100*	i	i	i	i	-22%*	84%*	48%*	i
CCOC(=O)c1cnc2ccc(C(=O)OC)cc2c1Nc1ccc2c(c1)OCCO2	i	i	i	i	i	/	/	/	/	/	/
O=S(=O)(NC1CCN(Cc2ccccc2)CC1)c1ccc2ccccc2c1	i	i	i	i	i	/	/	/	/	/	/
CN(C)/C(Cn1cncn1)=C1/N=C(c2ccccc2)OC1=O	i	i	i	i	i	/	/	/	/	/	/
Cc1ccc(OCC(=O)NCCC2=CCCCC2)cc1	i	-5*	i	i	i	i	i	i	i	i	i
Cc1ccc2nc(N(CCCN(C)C)C(=O)c3ccco3)sc2c1	i	-7.1*	i	i	i	/	/	/	/	78%*	i	TRPC4 spec 2=34%*;TRPC4 spec=-20%*;HEK293 MPD ctr 2-1=i;HEK293 MPD ctr-1=-146%*
CCN1CCCC1CNC(=O)c1cc(OC)c(OC)c(OC)c1 (stereo not given)	i	i	i	i	i	/	/	/	/	/	/
Cc1ccc(Nc2nc(NCCCN3CCOCC3)nc(N)c2[N+](=O)[O-])cc1C	i	i	i	i	i	/	/	/	/	/	/
Cc1nc2cc(-c3ccc(Cl)cc3)nn2c(NCCN(C)C)c1C	i	-6*	i	i	i	-89%*	i	-21%*	46%*	i	i
Cc1ccccc1NC(=S)NC(=O)COc1ccccc1C	i	i	i	i	i	/	/	/	/	/	/
COc1cccc(CN2CC(C(=O)N(C)CC3CCOCC3)CCC2=O)c1 (stereo not given)	i	i	i	i	i	/	/	/	/	/	/
CN(C)C(C)(C)/C=C/C(O)(c1ccccc1)c1ccccc1	i	-8*	i	i	i	/	/	/	/	54%*	i	TRPC4 spec 2=i;TRPC4 spec=i;HEK293 MPD ctr 2-1=-7.0%*;HEK293 MPD ctr-1=0.3%*
N=c1sccn1CC(=O)Nc1cc(Cl)ccc1Oc1ccccc1	i	-9.6*	i	i	i	/	/	/	/	69%*	i	TRPC4 spec 2=24%*;TRPC4 spec=i;HEK293 MPD ctr 2-1=i;HEK293 MPD ctr-1=i
CC(=O)N1CCN(C(=O)c2cccc(NS(=O)(=O)c3ccc(Br)cc3)c2)CC1	i	i	i	i	i	/	/	/	/	/	/
Cc1cc(C)c2nc(C)cc(Nc3ccc(C(=O)N4CCOCC4)cc3)c2c1	i	-6.9*	i	i	i	/	/	/	/	70%*	i	TRPC4 spec 2=i;TRPC4 spec=-16%*;HEK293 MPD ctr 2-1=i;HEK293 MPD ctr-1=-272%*
CCOC(=O)c1cccc(NC(=O)CC2Oc3ccccc3NC2=O)c1 (stereo not given)	i	-6*	i	i	i	i	i	i	i	i	i
Cc1ccn2c(Nc3ccc4c(c3)OCO4)c(-c3ccc(O)cc3)nc2c1	i	-7.1*	i	i	i	/	/	/	/	i	i	TRPC4 spec 2=i;TRPC4 spec=-14%*;HEK293 MPD ctr 2-1=i;HEK293 MPD ctr-1=-154%*
SMILES	TRPC4 inh	TRPC6 inhibitor	TRPC4 agonist	TRPC6 activator	TRPC4 potent	HEK293 MPD ctr-2	HEK293 MPD ctr 2-2	TRPC4 ctr mod	TRPC4 ctr inh 2	TRPC6 inh conf	TRPC6 act confirm	others
O=C(N=Nc1c(O)[nH]c2ccc(Cl)cc12)c1cc(-c2cccs2)nc2ccccc12	i	-5.7*	i	i	i	i	i	i	i	i	i
N=c1sccn1CC(=O)Nc1ccccc1Oc1ccccc1	-6*	-5.1*	i	i	i	i	i	i	76%*	i	i
COc1ccccc1NC(=O)c1c[nH]c2ccccc12	i	i	i	i	i	/	/	/	/	/	/
CCOC(=O)c1c(NC(=O)CSc2ncccn2)sc2c1CCN(Cc1ccccc1)C2	i	-5.5*	i	i	i	i	i	-20%*	35%*	i	i
OCCCCCN=c1cc(-c2ccccc2)oc2ccc(Cl)cc12	i	-8*	i	i	i	/	/	/	/	74%*	i	TRPC4 spec 2=57%*;TRPC4 spec=-26%*;HEK293 MPD ctr 2-1=31%*;HEK293 MPD ctr-1=-432%*
C[C@H](NC(=O)c1ccco1)C(=O)Nc1ccc(C#N)cc1	i	i	i	i	i	/	/	/	/	/	/
